Laboratory results published in the EternaBench riboswitch data.

Tested on: MS2 coat protein
Assay: apparent Kd, MS2 coat protein; higher = weaker binding; RNA-MaP array; FMN 200 µM where present
How it was run: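 The apparent Kd is reported as the median of filtered per-cluster binding-curve fits. To get these curves, designs transcribed by stalled E. coli RNA polymerase on Illumina sequencing-chip clusters were titrated with SNAP-549-labelled MS2 coat protein from 0.7 or 1.5 nM, doubling to 3 µM. Titrations were run without and then with constant ligand in 100 mM Tris-HCl pH 7.5, 80 mM KCl, 4 mM MgCl2, BSA, DTT, yeast tRNA and Tween-20, and green signal was normalised to red-channel RNA signal and control-cluster median Fmax.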

[1] = designed as: ON switch for flavin mononucleotide, no ligand
[2] = ligand present: flavin mononucleotide, designed as: ON switch for flavin mononucleotide
[3] = designed as: OFF switch for flavin mononucleotide, no ligand
[4] = ligand present: flavin mononucleotide, designed as: OFF switch for flavin mononucleotide

Sequence: GGAGCCGGUACUGAGGAUAUUCAUAUUAAAACAUGAGGAUCACCCAUGUGGGCCAGAAGGCCUUGGGAGAAGGCAGACCAGCUCG
- apparent Kd [1]: 0.238 µM
- apparent Kd [2]: 0.0221 µM

Sequence: GGAGCUCCCAUUAACAUGAGGAUCACCCAUGUCAAAAGACAUGAGGAUAUGCUACCUAAUUGGUAGCAGAAGGCAUGGAGCUCC
- apparent Kd [1]: 1.16 µM
- apparent Kd [2]: 0.081 µM

Sequence: GGAUAGGACAGAGGAUAUACGUGCUAAAGAUACUAGCAAAAUUUCCUCACAUGAGGAUCACCCAUGUAGAAGGCUGUCCUAUCG
- apparent Kd [3]: 0.0178 µM
- apparent Kd [4]: 0.466 µM

Sequence: GGAUAGGACAGAGGAUAUACGUGCUAGAGAUACUAGCAAAAUUUCCUCACAUGAGGAUCACCCAUGUAGAAGGCUGCCCUAUCG
- apparent Kd [3]: 0.0138 µM
- apparent Kd [4]: 0.374 µM

Sequence: GGAUAGGACAGAGGAUAUACGUGCUAGAGAUACUAGCAAAAUUUCCUCACAUGAGGAUCACCCAUGUAGAAGGCUGUCCUAUAG
- apparent Kd [3]: 0.0167 µM
- apparent Kd [4]: 0.432 µM

Sequence: GGAUAGGACAGAGGAUAUACGUGCUAGAGAUACUAGCAAAAUUUCCUCACAUGAGGAUCACCCAUGUAGAAGGCUGUCCUAUCA
- apparent Kd [3]: 0.0167 µM
- apparent Kd [4]: 0.38 µM

Sequence: GGAUAGGACAGAGGAUAUACGUGCUAGAGAUACUAGCAAAAUUUCCUGACAUGAGGAUCACCCAUGUAGAAGGCUGUCCUAUCG
- apparent Kd [3]: 0.00722 µM
- apparent Kd [4]: 0.0155 µM

Sequence: GGAUAGGACAGAGGAUAUACGUGCUAGAGAUACUAGCAAAUUUUCCUCACAUGAGGAUCACCCAUGUAGAAGGCUGUCCUAUCG
- apparent Kd [3]: 0.0246 µM
- apparent Kd [4]: 0.511 µM

Sequence: GGAUAGGACAGAGGAUAUACGUGCUUGAGAUACUAGCAAAAUUUCCUCACAUGAGGAUCACCCAUGUAGAAGGCUGUCCUAUCG
- apparent Kd [3]: 0.0202 µM
- apparent Kd [4]: 0.436 µM

Sequence: GGAUAGGACAGAGGAUAUAGGUGCUAGAGAUACUAGCAAAAUUUCCUCACAUGAGGAUCACCCAUGUAGAAGGCUGUCCUAUCG
- apparent Kd [3]: 0.0115 µM
- apparent Kd [4]: 0.0254 µM

Sequence: GGAUAGGACAGAGGAUAUUCGUGCUAGAGAUACUAGCAAAAUUUCCUCACAUGAGGAUCACCCAUGUAGAAGGCUGUCCUAUCG
- apparent Kd [3]: 0.00537 µM
- apparent Kd [4]: 0.0103 µM

Sequence: GGAUAGUACAGAGGAUAUACGUGCUAGAGAUACUAGCAAAAUUUCCUCACAUGAGGAUCACCCAUGUAGAAGGCUGUCCUAUCG
- apparent Kd [3]: 0.00594 µM
- apparent Kd [4]: 0.0518 µM

Sequence: GGAUAGUGAGGAUAUGCAUACGGUGUAAGUCCCAGAUCGAAACAUGAGGAUCACCCAUGUAGAAGGCGCAAAAC
- apparent Kd [3]: 0.0236 µM
- apparent Kd [4]: 0.0755 µM

Sequence: GGAUAUGACAGAGGAUAUACGUGCUAGAGAUACUAGCAAAAUUUCCUCACAUGAGGAUCACCCAUGUAGAAGGCUGUCCUAUCG
- apparent Kd [3]: 0.0163 µM
- apparent Kd [4]: 0.275 µM

Sequence: GGAUCGAAUGUGAGGAUAUACCUAUGGAAACAUAGGUAGAAGGCACAUGAGGAUCACCCAUGUUCCUACGGUCC
- apparent Kd [3]: 0.0922 µM
- apparent Kd [4]: 0.577 µM

Sequence: GGAUCGAGUGUGAGGAUAUGCUGGUCCUUGGAUCAGCAGAAGGCACAUGAGGAUCACCCAUGUGUUCCCGGUCC
- apparent Kd [3]: 0.0489 µM
- apparent Kd [4]: 0.577 µM

Sequence: GGAUCGAUGUAGAAGGCUGUCCUAAAAUAGGACAGAGGAUAUACAUGAGGAUCACCCAUGUACUCCUUUAAAACGAUCCAAAUA
- apparent Kd [3]: 0.00544 µM
- apparent Kd [4]: 0.00759 µM

Sequence: GGAUGACAAAGUCAUCCAAAUCGAACAUGAGGAUCACCCAUGUAGGAUAUGCUACACAAAGUGUAGCAGAAGGACAUGUGCUUU
- apparent Kd [3]: 0.0422 µM
- apparent Kd [4]: 0.258 µM

Sequence: GGAUGACAAAGUCAUCCAUAACGAACAUGAGGAUCACCCAUGUAGGAUAUGCUUCUCAAAGAGAAGCAGAAGGACAUGUGCCUU
- apparent Kd [3]: 0.0367 µM
- apparent Kd [4]: 0.258 µM

Sequence: GGAUGACAAAGUCAUCCUUAACGAACAUGAGGAUCACCCAUGUAGGAUAUGCUACUCAAAGAGUAGCAGAAGGACAUGUGCCUU
- apparent Kd [3]: 0.035 µM
- apparent Kd [4]: 0.242 µM

Sequence: GGAUGAGAAACUCAUCCAAUACGAACAUGAGGAUCACCCAUGUAGGAUAUGCUACUCAAAGAGUAGCAGAAGGACAUGUGUCUU
- apparent Kd [3]: 0.0274 µM
- apparent Kd [4]: 0.159 µM

Sequence: GGAUUUUCUGAGGAUAUUGCAUCACCCGAUUUAUAAGAAGGCAGAACAUGAGGAUCACCCAUGUGGGUCUCCAG
- apparent Kd [3]: 0.0286 µM
- apparent Kd [4]: 0.058 µM

Sequence: GGCAAUAACGAGGAUAUCGUAUCGGAAACGAUACGAGAAGGUGUAACAUGAGGAUCACCCAUGUUCCUUAAGCC
- apparent Kd [3]: 0.0249 µM
- apparent Kd [4]: 0.0266 µM

Sequence: GGCAUGCAAAUAAAACAUGAGGAUCACCCAUGUGAGUCUCAUGAGGAUAUGCAGGUCAAAGACUUGCAGAAGGCAUGGCGUGCC
- apparent Kd [1]: 1.95 µM
- apparent Kd [2]: 0.132 µM

Sequence: GGCAUGUGGGCAGGAUAUAACUCGGUCUCUAGGUUAGAAGGGCCACACAUGAGGAUCACCCAUGUCGACCAGGCAGUCCUCCCU
- apparent Kd [3]: 0.0262 µM
- apparent Kd [4]: 0.0605 µM

Sequence: GGCGAACAGGCUAACAUGAGGAUCACCCAUGUGGACUCAUGGUAGGAUAUCGGGAAGGAGGAAACCGAGAAGGGCCGGUGAGCU
- apparent Kd [1]: 0.0677 µM
- apparent Kd [2]: 0.0263 µM

Sequence: GGCGAACAGGCUAACAUGAGGAUCACCCAUGUGGACUCAUGGUAGGAUAUGCUCAUCAAAGAUGAGCAGAAGGGCCGGUGAGCC
- apparent Kd [1]: 0.0548 µM
- apparent Kd [2]: 0.463 µM
